{"data": "Assay results of several laboratories", "target": "Mu-type opioid receptor (OPRM1, Homo sapiens, UniProt P35372)", "note": "Lines come from different studies, so protocols differ. pEC50, pIC50, pKi: −log10 of the molar value."}
{"SMILES": "Oc1cccc([C@@]23CCC[C@@H](C2)N(CCc2ccccc2)C[C@H]3O)c1 (relative stereo)", "observed": "cell-free assay", "measurement": "pKi", "result": "~8.30"}
{"SMILES": "Clc1ccc(CSc2nnc(-c3ccccn3)n2Cc2ccco2)cc1Cl", "observed": "β-arrestin recruitment", "mode": "agonist", "technique": "imaging", "measurement": "pEC50", "result": "< 4.49"}
{"SMILES": "CC(CCc1ccc(O)cc1)NCCc1ccc(O)c(O)c1 (stereo not shown)", "observed": "ligand displacement", "technique": "radioligand", "measurement": "pIC50", "result": 5.78}
{"SMILES": "Cc1cccc(C)c1-c1cnc2c(c1)C[C@@]1(OCCCc3ccccc3)[C@H]3Cc4ccc(O)c5c4[C@@]1(CCN3CC1CC1)[C@H]2O5", "observed": "cell-free assay", "measurement": "pKi", "result": "~6.70"}
{"SMILES": "CCCCCCCCC[C@@H]1CC(=O)NCC(=O)N[C@H](Cc2ccc(O)cc2)C(=O)NCC(=O)N[C@@H](Cc2ccccc2)C(=O)O1", "observed": "ligand displacement", "technique": "radioligand", "measurement": "pIC50", "result": 4.80}
{"SMILES": "CCCCC/C=C\\C/C=C\\C/C=C\\CCCCC(=O)O", "observed": "ligand displacement", "technique": "radioligand", "setting": "cell membranes", "measurement": "pKi", "result": 4.64}
{"SMILES": "Cc1cc(O)cc(C)c1C[C@H](N)C(=O)N1Cc2ccccc2C[C@H]1C(=O)NCC(=O)NC(c1ccccc1)c1ccccc1", "observed": "ligand displacement", "technique": "radioligand", "setting": "cell membranes", "measurement": "pKi", "result": 8.77}
{"SMILES": "CC(CCc1ccccc1)NC(C)C(O)c1ccc(O)cc1 (stereo not shown)", "observed": "ligand displacement", "technique": "radioligand", "measurement": "pIC50", "result": 5.00}
{"SMILES": "Cc1cc(O)cc(C)c1C[C@H](N)C(=O)N1Cc2ccccc2C[C@@H]1C(=O)NCC(=O)NCc1ccccc1", "observed": "ligand displacement", "technique": "radioligand", "setting": "cell membranes", "measurement": "pKi", "result": 10.17}
{"SMILES": "CC(NCCc1ccc(O)cc1)C(O)c1ccc(O)cc1 (stereo not shown)", "observed": "ligand displacement", "technique": "radioligand", "measurement": "pIC50", "result": 5.04}
{"SMILES": "Cc1ccc(CNC(=O)CNC(=O)[C@@H]2Cc3ccccc3CN2C(=O)[C@@H](N)Cc2c(C)cc(O)cc2C)cc1", "observed": "ligand displacement", "technique": "radioligand", "setting": "cell membranes", "measurement": "pKi", "result": 8.43}
{"SMILES": "Oc1ccc2c3c1O[C@H]1c4ncc(-c5ccccc5)cc4C[C@@]4(OCCCc5cccnc5)[C@@H](C2)N(CC2CC2)CC[C@]314", "observed": "cell-free assay", "measurement": "pKi", "result": 8.40}
{"SMILES": "COc1ccc2c(c1)[C@]13CCCC[C@@H]1[C@H](C2)N(C)CC3", "observed": "ligand displacement", "technique": "radioligand", "measurement": "pIC50", "result": 5.77}
